The results in this text go back to the EternaBench riboswitch data.

The subject of the series is MS2 coat protein. Kind of series: apparent Kd, MS2 coat protein; higher = weaker binding; RNA-MaP array; FMN 200 µM where present. The method in brief: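 Stalled E. coli RNA polymerase produced the designs on Illumina sequencing-chip clusters. SNAP-549-labelled MS2 coat protein was added from 0.7 or 1.5 nM, doubling to 3 µM, without and then with constant ligand, in 100 mM Tris-HCl pH 7.5, 80 mM KCl, 4 mM MgCl2, BSA, DTT, yeast tRNA and Tween-20. The apparent Kd is the median of filtered per-cluster fits of green signal normalised to red-channel RNA signal and control-cluster median Fmax.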

Where [1] appears, read: designed as: ON switch for flavin mononucleotide, no ligand.
The mark [2] stands for this setting: ligand present: flavin mononucleotide, designed as: ON switch for flavin mononucleotide.
Where [3] appears, read: designed as: OFF switch for flavin mononucleotide, no ligand.
Where [4] appears, read: ligand present: flavin mononucleotide, designed as: OFF switch for flavin mononucleotide.

As a reminder, the apparent Kd is a dissociation constant that holds for the conditions of the assay. On to “GCCUAGCCCAAGCCCACGGCAUCACAGGAUAUGCCGAUAACAUGAGGAUCACCCAUGUCAACUCCGCAGAAGGGUGAUAUCGUG”, for which the “apparent Kd” value is 75.9 nM under setting [1] and 10 nM under setting [2].

For the sequence “UUAUUUAGGUAGGAUAUCGAUAUUAUUCCCUAUCGAGAAGGGUCUACAUGAGGAUCACCCAUGUUAGCAUGUUU”, the “apparent Kd” value reads like this: under setting [3], 22.3 nM; under setting [4], 22.2 nM.

Take “GGGCCACAUGAGGAUCACCCAUGUAAACCCGUGCUCAGGGCACAGGAUAUGGGCCUGGAUGAGGCCCAGAAGGGUGGUCUGGCC”: the “apparent Kd” value runs as follows: under setting [1], 40.1 nM; under setting [2], 16.3 nM.

As for “GUGCCUAACUAGAAGGCCGAUAGCAAAGCUAUCGGAGGAUAUGGGUUCCGGAAACGGACAUGAGGAUCACCCAUGUGGCACAAA”, the “apparent Kd” value worked out at 86.5 nM under setting [1] and 12.8 nM under setting [2].

As for “GGCGAACAGGCUAACAUGAGGAUCACCCAUGUGGACUCAUGCGAGGAUAUCGGGAAGGAGGAUUCCGAGAAGGUGCGGUGAGCC”, the “apparent Kd” value under setting [1] came out at 788 nM and the “apparent Kd” value under setting [2] came to 304 nM.

“UCUCGACAUGAGGAUCACCCAUGUCAGGAUAUUGUAUUGGAGGUGUUUAACCUUAUGGCAAGAAGGGAUGUGUG”: the “apparent Kd” value was determined as 24 nM under setting [3] and 27.1 nM under setting [4].

For “AACUCGUCAGGAUAUGCGCACAGAUAAUACGCUACACAAUUGCAGAAGGGACAUGAGGAUCACCCAUGUAAAUA”, the “apparent Kd” value under setting [3] turned out to be 39 nM and the “apparent Kd” value under setting [4] worked out at 26.2 nM.

Consider “ACAUUGUGAGGAUAUCCGAAGAAGGUCCGGAAGGUUCGGGUGGAGAAGGCACAUGAGGAUCACCCAUGUGUGGG”, for which the “apparent Kd” value under setting [3] was determined as 51.8 nM and the “apparent Kd” value under setting [4] was found to be 137 nM.

Take “CUUUUGUGAGGAUAUUCGUAGUAAAUGAAUAAAAUUAUUACGGAGAAGGCACAUGAGGAUCACCCAUGUUCCUC”: the “apparent Kd” value is 42.2 nM under setting [3] and 343 nM under setting [4].

Take “AAGGUGAGAGGAUAUACAUGAGGAUCACCCAUGUGCCGGCCCUCCACAUAUGCCUUGUGUAGAAGGCUCCCGAA”: the “apparent Kd” value under setting [3] was determined as 14.5 nM and the “apparent Kd” value under setting [4] came out at 14.9 nM.

As to “GUAGCAUACCGAGGAUAUCUAUCCCGGAAACGGACAUGAGGAUCACCCAUGUGGCGAAAGCCUUGGGAGAAGGCGGAAUGCUAC”, the “apparent Kd” value was found to be 46.7 nM under setting [1] and 17.2 nM under setting [2].

As for “AGCUGACGAGGAUAUACAUGAGGAUCACCCAUGUUGGUUCAGCGACGAUAGUCGCAAUGUAGAAGGUGUCAGCU”, the “apparent Kd” value reads like this: under setting [3], 126 nM; under setting [4], 664 nM.

Take “UAGAAGUCAGGAUAUCCAGCUCGUCACUUGCGUGAUGAGUUGGAGAAGGGACAUGAGGAUCACCCAUGUAAAGA”: the “apparent Kd” value under setting [3] is 61.9 nM and the “apparent Kd” value under setting [4] turned out to be 57.8 nM.

In the case of “CGUCUCAUAGGAUAUGCACGGAGGCAGGUCCUUGGCAACACACAUGAGGAUCACCCAUGUAGAAGGAUGCUACG”, the “apparent Kd” value reads like this: under setting [3], 19.4 nM; under setting [4], 30.5 nM.

Take “CCAUGCGGAUGAGGAUAUUCAUUCAUGAGGAUAGAAGAAGGCGUACAUGAGGAUCACCCAUGUAUACACAUGAGGAUCCCUUAC”: the “apparent Kd” value runs as follows: under setting [3], 385 nM; under setting [4], 372 nM.

Consider “AAAUUUAACGAAGGAUAUGCUGACAUGAGGAUCACCCAUGUGUGCCUUGUGUUACUGAUUAGGUUGCAGAAGGUCGUAUACAUA”, for which the “apparent Kd” value is, setting by setting: under setting [3], 230 nM; under setting [4], 948 nM.

For “UUUUCUUUUGUGAGGAUAUACUUCUUUUUUUUUUUGUAGAAGGCACAUGAGGAUCACCCAUGUUUUCUUUUCUG”, the “apparent Kd” value was 18.9 nM under setting [3] and 21.8 nM under setting [4].

With “GGUACUCAAAGAGUACCAAUACGAACAUGAGGAUCACCCAUGUAGGAUAUGCUACUCAAAGAGUAGCAGAAGGACAUGCGCCUA”, the “apparent Kd” value under setting [3] was found to be 18.2 nM and the “apparent Kd” value under setting [4] turned out to be 106 nM.

Regarding “GCGCAUUUUAGAUUUAUAUAAUUUUCAGAAGGUGAAUAGUCGACAUGAGGAUCACCCAUGUAUUUCAAGGAUAUGAUUUAGCGC”, the “apparent Kd” value runs as follows: under setting [1], 68.6 nM; under setting [2], 13 nM.

For “CUGUUAUAGGUCCAGAAUUACAACAUGAGGAUCACCCAUGUGCAGGAUAUCGGGAUAAUAAACGACGAGAAGGGCAUAGUCACG”, the “apparent Kd” value under setting [3] was 16.9 nM and the “apparent Kd” value under setting [4] was 24.5 nM.

As for “AUCAGCUCGUCAGGAUAUACGUCACUGCUUCGGCAGUGUGGUAAGAUCACAUGAGGAUCACCCAUGUAGAAGGGACGAGCUGAU”, the “apparent Kd” value is 38.4 nM under setting [3] and 754 nM under setting [4].

Consider “AAAACAUGAGGAUCACCCAUGUUUAGAUCGGUCGAUUGAGGUGAGGAUAUACUAAGUUAAGGCUGGUAGAAGGCACUGGGUACA”, for which the “apparent Kd” value came to 62 nM under setting [1] and 43.6 nM under setting [2].

On to “UUGGACGUCGUAGGAUAUGUAGUAUAUUCCUACAUGAGGAUCACCCAUGUUGACAUGGAAGAAGGACAGAAGGACGAUGUCCAU”, for which the “apparent Kd” value is, setting by setting: under setting [1], 6.54 nM; under setting [2], 5.01 nM.

For the sequence “AAGAAGUCAGGAUAUCCAGCUCGUCACUUGCGUGAUGAGUUGGAGAAGGGACAUGAGGAUCACCCAUGUAAAGG”, the “apparent Kd” value by setting is: under setting [3], 202 nM; under setting [4], 230 nM.

As for “GACUGAUUGUAGAAGGUACUUGACUAUAUAUUUUAUUCAUAUAGACAUGAGGAUCACCCAUGUAGUAAGGAUAUACUUUUAACA”, the “apparent Kd” value runs as follows: under setting [1], 9.31 nM; under setting [2], 6 nM.

For the sequence “GGAUAUAUUACAUGAGGAUCACCCAUGUCAGAACGGGUAAUCAGAAGGUACUAUUAGAGAAAGAGUAAGGAUAUGAUUAUAUCC”, the “apparent Kd” value turned out to be 801 nM under setting [1] and 165 nM under setting [2].

Take “CCGGCGGGAGGAUAUACAUGAGGAUCACCCAUGUGCUUCAGCUAGGAGACUAGCAUUGGUAGAAGGCCCGCCGG”: the “apparent Kd” value under setting [3] was determined as 19 nM and the “apparent Kd” value under setting [4] came to 160 nM.

With “UGUUGUAGUACAGGAUAUGCGGUGGAUUCGGACAUGAGGAUCACCCAUGUGCCUUUAUAACGUCUGCAGAAGGGUGAAAGAACG”, the “apparent Kd” value runs as follows: under setting [1], 500 nM; under setting [2], 130 nM.

For “AUAGUGCCCGAGAAGGACGUACCACAUGUUGAUCACCGAUAUAAGGAACGUAGGAUAUUGGACAUGAGGAUCACCCAUGUGGAU”, the “apparent Kd” value by setting is: under setting [1], 87.5 nM; under setting [2], 162 nM.

Regarding “GGUUGGCGAGGAUAUACAUGAGGAUCACCCAUGUGAGAGAAAAAAGUGAGAACGAAAAGUAGAAGGCGCUGACG”, the “apparent Kd” value was found to be 43.5 nM under setting [3] and 176 nM under setting [4].

Take “UGAUAGGACAGAGGAUAUACGUAUAUUCUCCUAAACAUGAGGAUCACCCAUGUAGAAGGCUGUCCUAUCUAAGUCGGAAACGAC”: the “apparent Kd” value under setting [3] came out at 5.4 nM and the “apparent Kd” value under setting [4] was 23.4 nM.

On to “CCAGAGAUAUGAGGAUAUCGAGUGGAUAACACUCGAGAAGGCAUGUGAAAACAUGAGGAUCACCCAUGUAUGAUCUACUCUGGA”, for which the “apparent Kd” value by setting is: under setting [1], 50.6 nM; under setting [2], 23.8 nM.

Take “UCCUGGCGAGGAUAUACAAAGUUUUUCACGUUUUGUUACGAACAUGAGGAUCACCCAUGUAGAAGGUGCUACUG”: the “apparent Kd” value runs as follows: under setting [3], 116 nM; under setting [4], 103 nM.

For “AUAUGAAAGAUAGGAUAUACUGAGGUUGAAUGGGUAGAAGGAUCGAUAGUGAAGAAUACAUGAGGAUCACCCAUGUUGUGGAUU”, the “apparent Kd” value is 556 nM under setting [1] and 209 nM under setting [2].

Turning to “AUUUUAAAGGGAGGAUAUACAUGAGGAUCACCCAUGUAAACAUGAGGAUCACCCUUGUAAACAAUGUAGAAGGCCUAAAUCUAU”, the “apparent Kd” value was 13 nM under setting [3] and 16.1 nM under setting [4].

For the sequence “GUAACAUGAGGAUCACCCAUGUAUAGAACACUCAAUAGAUCUGAGGAUAUACUAGAAUUUACGUAGUAGAAGGCAGUGGGUACA”, the “apparent Kd” value was determined as 64.1 nM under setting [1] and 33.6 nM under setting [2].

With “AUCAGCUCGUCAGGAUAUACGUCACUGAGUCAGCAGUGUGGUAAGAUCACAUGAGGAUCACCCAUGUAGAAGGGACGAGCUGAU”, the “apparent Kd” value is, setting by setting: under setting [3], 16.3 nM; under setting [4], 241 nM.

For “GCAGACGUAGUGAGGAUAUGCUCUACCUCGGUAGAGCAGAAGGCACAUGAGGAUCACCCAUGUGGCUCCUCUGC”, the “apparent Kd” value is, setting by setting: under setting [3], 16.2 nM; under setting [4], 25.1 nM.

For “CAUUAAUUCAUUAUAUUAAUUUUACAGGAUAUGUAACAUGAGGAUCACCCAUGUAUUCUAGGUUAACAGAAGGGUAUUGCUUGU”, the “apparent Kd” value is 24.5 nM under setting [3] and 21.3 nM under setting [4].

“ACAUUGCGAGGAUAUACAUGAGGAUCACCCAUGUGGUGGCAGAUACGGUAGGGCUAGUGUAGAAGGUGUCAUGG”: the “apparent Kd” value is, setting by setting: under setting [3], 528 nM; under setting [4], 435 nM.

For “GCUAUCGAUGUAGGAUAUGCUAGGGAAACCCUGGCAGAAGGACAUGAGGAUCACCCAUGUCAAUGGAUGAAGAGAAGAGAUGGC”, the “apparent Kd” value by setting is: under setting [3], 27.8 nM; under setting [4], 122 nM.

On to “CACGUCCUCACAGGAUAUGCUGGACUUUGUCCAGCAGAAGGGUGACAUGAGGAUCACCCAUGUAAAAGGACGUGUAUAUUUAAU”, for which the “apparent Kd” value reads like this: under setting [1], 515 nM; under setting [2], 41.5 nM.

On to “UUAUAUAGGUAGGAUAUCGAUUUUAAUUAUUUUCGAGAAGGGUCAACAUGAGGAUCACCCAUGUCAGCAUGUAU”, for which the “apparent Kd” value reads like this: under setting [3], 58.7 nM; under setting [4], 49.1 nM.

“UGUAUGGACAGAGGAUAUACAGAUAGGAUCUACUAUCAAACAUUCCUGACAUGAGGAUCACCCAUGUAGAAGGCUGUCCAUACU”: the “apparent Kd” value came out at 21.1 nM under setting [3] and 79.2 nM under setting [4].

Regarding “UGUUACUAGUAAGGAUAUACUUGCAAUUAGCUUGUAGAAGGUACAGUCUUUUGUAUAACAUGUUUACAUGAGGAUCACCCAUGU”, the “apparent Kd” value under setting [1] was determined as 10.4 nM and the “apparent Kd” value under setting [2] is 9.05 nM.

With “GCCAUCGUAUGAGGAUAUGGCACCGAAACGGUGCCAGAAGGCAUGUCAAUAGACAUGAGGAUCACCCAUGUGUUAUCGAUGGCC”, the “apparent Kd” value is, setting by setting: under setting [1], 84.9 nM; under setting [2], 11.7 nM.

As for “CUGGUUGUCGUAGGAUAUGUAGGAUAUUCCUACAUGAGGAUCACCCAUGUUCGCAUGGAAGAAGGACAGAAGGACGAUGACCAA”, the “apparent Kd” value under setting [1] turned out to be 1160 nM and the “apparent Kd” value under setting [2] is 8.77 nM.

Regarding “GUCAGCUCGUGAGGAUAUACAACACUGCUUCGGCAGUGUAUUAAGAUCACAUGAGGAUCACCCAUGUAGAAGGCACGAACUGAU”, the “apparent Kd” value by setting is: under setting [3], 12.9 nM; under setting [4], 212 nM.
